Screens deposited in PubChem BioAssay by several laboratories.
Shown are actives, neighbours in structure and some others; about 1.6% of the full set was active somewhere.
ATG4B inh = ATG4B protease inhibitors, primary screen, biochemical, fluorescence, uHTS | Cysteine protease ATG4B (Homo sapiens), Q9Y4P1 | ATG4B cleavage of LC3-PLA2, NBD-HPC fluorescence, 1 h | inhibition, % at 8.33 µM | 0.51% of 340,000 active | AID 504462, 2011; in the data active means inhibition above about 40%
PKA-R1A activ = activators of PKA-R1A holoenzyme, primary screen, biochemical, fluorescence polarization, Cy5-IP20, bovine R1A, mouse PKAc | activation, % at 11.4 µM | AID 504707, 2011 | cAMP-dependent protein kinase type I-alpha regulatory subunit (Bos taurus) + … | PKA-R1A dissociation; scaled: DMSO 0%, 113 µM cGMP 100% | 0.083% of 340,000 active;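 active means percent activation above the mean of all tested compounds plus 3 SD, cut at about 19% in these data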;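 further: higher means more PKAc released from R1A so a rise in polarization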
PKA-R2B act = activators of PKA-R2B holoenzyme, primary screen, biochemical, fluorescence polarization, Cy5-IP20, human. cAMP-dependent protein kinase catalytic subunit beta (Homo sapiens) + cAMP-dependent …. PKA-R2B holoenzyme dissociation; R2B truncated from residue 108, S112A mutant; 0% DMSO only, 100% 113 µM cGMP. activation, % at 11.4 µM. 0.079% of 340,000 active. AID 504700, 2011;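 active means activation above a cutoff set at the mean over all compounds plus 3 SD, cut at about 18% in these data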;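 further: higher means more holoenzyme dissociation and a rise in polarization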
PfG6PD inh = PfG6PD enzyme inhibitors, primary screen, biochemical, fluorescence intensity, uHTS. glucose-6-phosphate dehydrogenase-6-phosphogluconolactonase (Plasmodium falciparum 3D7). PfGluPho enzyme, NADPH resazurin-diaphorase fluorescence. inhibition, % at 20 µM. 0.78% of 350,000 active. AID 504690, 2011;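 active means inhibition reaching at least a set limit at 20 µM in the primary screen, cut at about 59% in these data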
T cell modulator = modulators of CD8 T cell-vesicle binding, primary screen, mouse 2C CD8+ T cells, flow cytometry; 0.068% of 330,000 active; response (vesicle binding), % at 7 µM; 2C CD8+ T cell-vesicle binding; stronger effect = lower value; AID 2052, 2009;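 active means response, share of CD8 T cells binding vesicles, and their 90th percentile fluorescence all below set limits, cut at about 80% in these data, passing the limit was not always enough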;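 further: values below 100% mean blocked vesicle binding to the CD8+ T cells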
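Assay system: 2C TCR transgenic mouse naive CD8+ T cells, MACS-purified | Read-out: CD8+ gate FL2 mean fluorescence as % of same-row positive control | Signal: High-throughput flow cytometry with anti-B7-1 and anti-CD8 staining | Timing: Binding step 1.5 h, 37 °C, antibody labelling 20 min, ice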
HKDC1 inh = HKDC1 hexokinase inhibitors, primary screen, biochemical, fluorescence, uHTS | Q2TB90 | recombinant HKDC1, G6PDH/diaphorase resazurin coupled fluorescence | inhibition, % at 20 µM | 0.16% of 340,000 active;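 active means inhibition above about 35% when tested at 20 µM, limit read from the data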
Target sequence (Q2TB90 whole entry, looked up): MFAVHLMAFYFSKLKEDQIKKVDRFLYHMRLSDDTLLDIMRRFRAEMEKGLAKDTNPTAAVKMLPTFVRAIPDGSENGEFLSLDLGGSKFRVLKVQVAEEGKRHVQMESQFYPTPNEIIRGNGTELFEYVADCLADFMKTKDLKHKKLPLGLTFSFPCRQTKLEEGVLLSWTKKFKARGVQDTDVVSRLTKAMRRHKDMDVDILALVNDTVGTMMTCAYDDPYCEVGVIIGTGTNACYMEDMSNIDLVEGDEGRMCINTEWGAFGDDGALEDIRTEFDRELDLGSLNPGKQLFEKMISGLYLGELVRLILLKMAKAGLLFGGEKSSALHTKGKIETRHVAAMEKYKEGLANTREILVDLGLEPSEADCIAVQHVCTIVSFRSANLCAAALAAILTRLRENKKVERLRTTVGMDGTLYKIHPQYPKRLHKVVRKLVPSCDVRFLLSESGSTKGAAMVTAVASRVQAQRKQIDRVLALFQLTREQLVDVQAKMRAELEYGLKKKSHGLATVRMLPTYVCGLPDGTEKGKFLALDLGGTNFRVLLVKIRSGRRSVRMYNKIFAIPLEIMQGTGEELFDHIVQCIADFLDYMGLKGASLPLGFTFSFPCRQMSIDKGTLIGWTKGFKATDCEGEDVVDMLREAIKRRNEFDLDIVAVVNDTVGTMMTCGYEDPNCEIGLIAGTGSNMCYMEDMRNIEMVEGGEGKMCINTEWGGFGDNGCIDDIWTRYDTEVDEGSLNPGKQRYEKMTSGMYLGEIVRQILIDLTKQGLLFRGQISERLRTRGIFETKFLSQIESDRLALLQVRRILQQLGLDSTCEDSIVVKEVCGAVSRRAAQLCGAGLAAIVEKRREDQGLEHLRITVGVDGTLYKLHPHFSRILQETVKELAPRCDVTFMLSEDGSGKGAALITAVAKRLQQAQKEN
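Test system: Recombinant HKDC1 (HK5) hexokinase enzyme, produced in-house | Input: HKDC1 at 5 µg/mL | Buffer or medium: Tris pH 8.0 buffer with MgCl2, Tween-20, BSA, BME | Schedule: 90 min reaction incubation at room temperature, dark | Technique: Resazurin-to-resorufin fluorescence via G6PDH and diaphorase coupling, 525/613 nm | Controls: DMSO wells with and without enzyme mix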
PfG6PD confirm = PfG6PD inhibitors, hit retest, confirmation, biochemical, fluorescence intensity, single concentration; shares compounds with PfG6PD inh; recombinant PfGluPho, NADPH-diaphorase-resazurin fluorescence; inhibition, % at 20 µM; 34% of 2,400 active; AID 504753, 2011;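 active means inhibition of at least 50% at 20 µM in any single replicate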
Diaph ctr 10uM = diaphorase inhibitors and chemical oxidizers, confirmation, counter-screen for P. falciparum G6PD inhibitor project, biochemical, fluorescence intensity, 10 µM NADPH; shares compounds with PfG6PD inh; diaphorase-coupled resazurin reduction, NADPH 10 uM; inhibition, % at 20 µM; 39% of 820 active; AID 504862, 2011;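 active means average inhibition reaching 50% or more with the compound at 20 µM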;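 further: resorufin red fluorescence formed as diaphorase reduces resazurin using NADPH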
Diaph ctr 30uM = diaphorase inhibitors and chemical oxidizers, confirmation, counter-screen for P. falciparum G6PD inhibitor project, biochemical, fluorescence intensity, 30 µM NADPH; shares compounds with PfG6PD inh; Diaphorase/resazurin coupled assay, resorufin fluorescence; inhibition, % at 20 µM; 29% of 820 active; AID 504863, 2011;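 active means inhibition averaging 50% or more, tested at 20 µM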
A number is an active result; i = inactive; nt = no result shown.

SMILES | ATG4B inh | PKA-R1A activ | PKA-R2B act | PfG6PD inh | T cell modulator | HKDC1 inh | PfG6PD confirm | Diaph ctr 10uM | Diaph ctr 30uM
COC(=O)CCCC1=CC2=CC(=O)C(C)(OC(=O)c3cccs3)C(=O)C2=CN1CCCOC(C)C (stereo not drawn) | i | i | i | 61.5 | i | i | i | nt | nt
Cc1nn(C(=O)CNS(=O)(=O)c2ccccc2)c(C)c1Sc1ccc(Cl)cc1 | i | i | i | 80.1 | i | i | i | nt | nt
COC(=O)N(C)C[C@@H]1OCc2cn(nn2)CCCC(=O)N([C@@H](C)CO)C[C@H]1C | nt | i | i | i | nt | nt | nt | nt | nt
COc1ccc(N2CC(C(=O)N/N=C/c3ccccc3)CC2=O)cc1 (stereo not drawn) | i | i | i | i | i | i | nt | nt | nt
Nc1c(C(=O)NCc2ccco2)sc2nc(N3CCOCC3)c3c(c12)CCCC3 | i | i | i | 66.3 | i | i | i | nt | nt
CN(Cc1ccccc1)S(=O)(=O)c1nnc(NC(=O)c2ccc(F)cc2)s1 | i | i | i | 77.9 | i | i | i | nt | nt
Cc1ccc(S(=O)(=O)N(CCCc2c(C)nc(N)[nH]c2=O)Cc2ccc([N+](=O)[O-])cc2)cc1 | nt | i | i | 62 | nt | nt | i | nt | nt
Nc1c(C(=O)N2CCCCC2)sc(=S)n1-c1ccccc1 | i | i | i | 79 | i | i | i | nt | nt
CCn1c(NC(=O)c2ccc(C)cc2)c2ccccc2nc1=O | i | i | i | 72 | i | i | i | nt | nt
Cc1ccc(-n2c(N)c(C(=O)N3CCN(C)CC3)sc2=S)cc1 | i | i | i | 79 | i | i | 70 | i | i
COc1cc2[nH]c3c(Cl)ncnc3c2cc1OC | i | i | i | i | i | i | nt | nt | nt
O=C(c1ccccc1Br)N(Cc1ccccc1)c1ccccc1 | i | i | i | i | i | i | nt | nt | nt
Nc1nc2ccccc2n1/N=C/c1ccc(-c2ccccc2)o1 | i | i | i | 80 | i | i | i | nt | nt
Cc1ccc2c(c1)c1ccc3c(c1n2C)C(=O)C=CC3=O | i | i | i | 65.8 | nt | i | i | nt | nt
Clc1ccc(N=c2ssnc2Cl)cc1 | i | i | i | i | i | i | nt | nt | nt
CCN(c1ccccc1)S(=O)(=O)c1cccc(C(=O)N(C)CC(=O)Nc2ccc(F)c(F)c2F)c1 | i | i | i | i | nt | i | nt | nt | nt
Oc1ccc(Cl)cc1CNCc1ccc(Cl)nc1 | i | i | i | i | i | i | nt | nt | nt
Cn1cc([N+](=O)[O-])c(C(=O)Nc2ccc3nc(-c4ccccc4)[nH]c3c2)n1 | i | i | i | 62 | i | i | i | nt | nt
CCOC(=O)c1sc(NC(=O)CSc2nc(C)cc(C)n2)c(C#N)c1C | i | i | i | i | i | i | nt | nt | nt
COc1ccc(Nc2ccc(OC)cc2)cc1 | i | nt | nt | 63.8 | i | i | i | nt | nt
COc1ccc2ccccc2c1-c1sc(Nc2ccccc2)n[n+]1-c1ccc(F)cc1 | i | i | i | 99 | i | i | 79 | 75 | 59
COC(=O)c1scc(C)c1S(=O)(=O)Nc1ccc(C)cc1 | i | i | i | 70.1 | i | i | i | nt | nt
